# Assays:
# MCF7 = assay: Cytotoxicity against human MCF7 cells assessed as cell growth after 2 days by sulforhodamine B assay; format: functional; conditions: MCF7, 48 h
# Procedure, shortened: (§1)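 NCI cell lines were run by the Monks method: cells were plated with compounds from DMSO stocks and incubated 2 days at 37 °C in 5% CO2, in duplicate. Cells were fixed with cold TCA, stained with 0.4% SRB, and the bound dye was solubilized in 10 mM tris-base and read at 515 nm. The zero-day control was subtracted, and GI50 was taken from the curves.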
# Nannizzia gypsea = assay: Antifungal activity against Microsporum gypseum C 115 2000; format: functional
# Procedure, shortened: (§2)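 Dermatophytes tested by CLSI M38-A2 microdilution in MOPS-buffered RPMI-1640 at pH 7.0. Inoculum 1-5 × 10^3 CFU/mL; compounds 250 to 0.24 µg/ml in twofold steps, final DMSO <1%. Incubated at 28 °C in a moist, dark chamber and read according to control growth. MIC is the lowest concentration with complete inhibition. MFC is the lowest concentration with no growth after duplicate subculture on SDA.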
# [1] = test system: Trichophyton mentagrophytes; assay: Antifungal activity against Trichophyton mentagrophytes ATCC 9972; format: functional; procedure, shortened: as §2
# NCI-H460 = assay: Cytotoxicity against human H460 cells assessed as cell growth after 2 days by sulforhodamine B assay; format: functional; conditions: NCI-H460, 48 h; procedure, shortened: as §1
# Saccharomyces cerevisiae = assay: Antifungal activity against Saccharomyces cerevisiae ATCC 9763; format: functional
# Procedure, shortened: (§3)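 CLSI M27-A3 broth microdilution in RPMI-1640 buffered to pH 7.0 with MOPS. Inoculum 1-5 × 10^3 CFU/mL. Compound twofold dilutions from 250 to 0.24 µg/ml, final DMSO <1%. Incubated at 35 °C in a moist, dark chamber and read at 48 h. MIC is the lowest concentration giving total growth inhibition. For MFC, 5 µL from clear wells was plated in duplicate on SDA; MFC is the lowest concentration with no growth.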
# Trichophyton rubrum = assay: Antifungal activity against Trichophyton rubrum C 113 2000; format: functional; procedure, shortened: as §2
# [2] = Cytotoxicity against human erythrocytes assessed as hemolysis by spectrometric analysis; format: cell-based, Erythrocyte
# Procedure, shortened: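 Human heparinized red blood cells were washed in PBS at pH 7.0 and suspended at 4% in sterile 5% glucose. Compounds from DMSO stocks were diluted in 5% glucose to final concentrations of 250 to 0.24 µg/ml and incubated with the cells at 37 °C. Released hemoglobin was read at 540 nm. HC50 is the concentration giving 50% lysis relative to the drug-free value.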
# Candida tropicalis = assay: Antifungal activity against Candida tropicalis C 131 2000; format: functional; procedure, shortened: as §3
# Aspergillus flavus = assay: Antifungal activity against Aspergillus flavus ATCC 9170; format: functional
# Procedure, shortened: (§4)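 Broth microdilution per CLSI M38-A2 in RPMI-1640 with MOPS at pH 7.0. Inoculum 1-5 × 10^3 CFU/mL, with twofold compound dilutions spanning 250-0.24 µg/ml (final DMSO <1%). Plates incubated at 35 °C, moist and dark, and read when the control fungus had grown. MIC is total growth inhibition. MFC comes from subculturing clear wells in duplicate onto SDA.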
# SF-268 = assay: Cytotoxicity against human SF268 cells assessed as cell growth after 2 days by sulforhodamine B assay; format: functional; conditions: SF-268, 48 h; procedure, shortened: as §1
# Cryptococcus neoformans = assay: Antifungal activity against Cryptococcus neoformans ATCC 32264; format: functional; procedure, shortened: as §3
# Aspergillus fumigatus = assay: Antifungal activity against Aspergillus fumigatus ATCC 26934; format: functional; procedure, shortened: as §4
# Candida albicans = assay: Antifungal activity against Candida albicans ATCC 10213; format: functional; procedure, shortened: as §3
# Aspergillus niger = assay: Antifungal activity against Aspergillus niger ATCC 9029; format: functional; procedure, shortened: as §4
MIC (Nannizzia gypsea) [µg/mL],MIC [1] [µg/mL],MIC (Saccharomyces cerevisiae) [µg/mL],MIC (Trichophyton rubrum) [µg/mL],MIC (Candida tropicalis) [µg/mL],MIC (Aspergillus flavus) [µg/mL],MIC (Cryptococcus neoformans) [µg/mL],MIC (Aspergillus fumigatus) [µg/mL],SMILES,GI50 (MCF7) [µg/mL],MFC (Nannizzia gypsea) [µg/mL],MFC [1] [µg/mL],GI50 (NCI-H460) [µg/mL],MFC (Saccharomyces cerevisiae) [µg/mL],MFC (Trichophyton rubrum) [µg/mL],HC50 [2] [µg/mL],MFC (Candida tropicalis) [µg/mL],MFC (Aspergillus flavus) [µg/mL],GI50 (SF-268) [µg/mL],MFC (Cryptococcus neoformans) [µg/mL],MFC (Aspergillus fumigatus) [µg/mL],other results
3.9,15.6,15.6,1.95,125,31.2,15.6,15.6,CC1=CC(=O)N(CCCc2ccccc2)C1=O,> 10,7.81,31.2,> 10,62.5,3.9,> 250,125,31.2,> 10,31.2,31.2,MFC (Candida albicans): 125 µg/mL; MIC (Candida albicans): 62.5 µg/mL; MFC (Aspergillus niger): 31.2 µg/mL; MIC (Aspergillus niger): 31.2 µg/mL
7.81,7.81,7.81,3.9,62.5,15.6,15.6,15.6,CCN1C(=O)C=CC1=O [N-ETHYLMALEIMIDE],9.9,7.81,15.6,6.7,15.6,3.9,> 250,125,15.6,6.5,31.2,31.2,MFC (Candida albicans): 250 µg/mL; MIC (Candida albicans): 62.5 µg/mL; MFC (Aspergillus niger): 15.6 µg/mL; MIC (Aspergillus niger): 7.81 µg/mL
15.6,7.81,3.9,3.9,15.6,15.6,7.81,15.6,O=C1C(Cl)=C(Cl)C(=O)N1CCc1ccccc1,> 10,31.2,15.6,> 10,7.81,7.81,> 250,31.2,15.6,> 10,7.81,15.6,MFC (Candida albicans): 15.6 µg/mL; MIC (Candida albicans): 7.81 µg/mL; MFC (Aspergillus niger): 31.2 µg/mL; MIC (Aspergillus niger): 15.6 µg/mL
3.9,3.9,31.2,3.9,62.5,62.5,15.6,62.5,COc1ccc(N2C(=O)C=CC2=O)cc1,> 10,7.81,7.81,> 10,62.5,3.9,> 250,125,125,> 10,15.6,125,MFC (Candida albicans): 125 µg/mL; MIC (Candida albicans): 62.5 µg/mL; MFC (Aspergillus niger): 62.5 µg/mL; MIC (Aspergillus niger): 31.2 µg/mL

# More lines, now with the values behind:
SMILES,MIC (Nannizzia gypsea) [µg/mL],MIC [1] [µg/mL],MIC (Saccharomyces cerevisiae) [µg/mL],MIC (Trichophyton rubrum) [µg/mL],MIC (Candida tropicalis) [µg/mL],MIC (Aspergillus flavus) [µg/mL],MIC (Cryptococcus neoformans) [µg/mL],MIC (Aspergillus fumigatus) [µg/mL],GI50 (MCF7) [µg/mL],MFC (Nannizzia gypsea) [µg/mL],MFC [1] [µg/mL],GI50 (NCI-H460) [µg/mL],MFC (Saccharomyces cerevisiae) [µg/mL],MFC (Trichophyton rubrum) [µg/mL],HC50 [2] [µg/mL],MFC (Candida tropicalis) [µg/mL],MFC (Aspergillus flavus) [µg/mL],GI50 (SF-268) [µg/mL],MFC (Cryptococcus neoformans) [µg/mL],MFC (Aspergillus fumigatus) [µg/mL],other results
O=C1C=CC(=O)N1c1ccc(F)cc1F,3.9,3.9,7.81,3.9,15.6,62.5,7.81,31.2,> 10,7.81,7.81,> 10,15.6,7.81,> 250,31.2,62.5,> 10,7.81,31.2,MFC (Candida albicans): 31.2 µg/mL; MIC (Candida albicans): 15.6 µg/mL; MFC (Aspergillus niger): 31.2 µg/mL; MIC (Aspergillus niger): 15.6 µg/mL
O=C1C=CC(=O)N1c1ccc(F)cc1,3.9,3.9,3.9,3.9,15.6,15.6,7.81,15.6,> 10,7.81,7.81,> 10,7.81,7.81,> 250,15.6,15.6,> 10,15.6,31.2,MFC (Candida albicans): 15.6 µg/mL; MIC (Candida albicans): 15.6 µg/mL; MFC (Aspergillus niger): 7.81 µg/mL; MIC (Aspergillus niger): 7.81 µg/mL
O=C1C=CC(=O)N1CCCCc1ccccc1,0.97,3.9,0.97,0.48,7.81,7.81,15.6,15.6,> 10,1.95,7.81,> 10,1.95,0.97,> 250,15.6,15.6,> 10,31.2,31.2,MFC (Candida albicans): 7.81 µg/mL; MIC (Candida albicans): 3.9 µg/mL; MFC (Aspergillus niger): 7.81 µg/mL; MIC (Aspergillus niger): 7.81 µg/mL
O=C1C(Cl)=C(Cl)C(=O)N1CCCCc1ccccc1,15.6,3.9,3.9,3.9,7.81,15.6,3.9,31.2,> 10,31.2,7.81,> 10,7.81,7.81,> 250,15.6,31.2,> 10,3.9,62.5,MFC (Candida albicans): 15.6 µg/mL; MIC (Candida albicans): 7.81 µg/mL; MFC (Aspergillus niger): 15.6 µg/mL; MIC (Aspergillus niger): 15.6 µg/mL
CC1=CC(=O)N(CCCCc2ccccc2)C1=O,3.9,31.2,31.2,3.9,62.5,62.5,31.2,31.2,> 10,15.6,31.2,> 10,62.5,15.6,> 250,125,125,> 10,62.5,62.5,MFC (Candida albicans): 125 µg/mL; MIC (Candida albicans): 62.5 µg/mL; MFC (Aspergillus niger): 125 µg/mL; MIC (Aspergillus niger): 62.5 µg/mL
COc1ccc(N2C(=O)C=CC2=O)c(OC)c1,3.9,3.9,7.81,3.9,15.6,62.5,7.81,31.2,> 10,7.81,3.9,> 10,7.81,7.81,> 250,15.6,125,> 10,7.81,62.5,MFC (Candida albicans): 15.6 µg/mL; MIC (Candida albicans): 15.6 µg/mL; MFC (Aspergillus niger): 62.5 µg/mL; MIC (Aspergillus niger): 15.6 µg/mL
